Measurements from ChEMBL document CHEMBL4334446, “Evaluating the effects of fluorine on biological properties and metabolic stability of some antitubulin 3-substituted 7-phenyl-pyrroloquinolinones” (Eur J Med Chem, 2019).
Active and inactive are the calls of the source. No cut-off for these calls is given here.

Tests used:
HL-60 = assay: Growth inhibition of human HL60 cells incubated for 72 hrs by MTT assay; type: functional; settings: HL-60, 72 h
Summary of the method: (§1)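 Leukemia lines were grown in RPMI-1640; the CEM^Vbl-100 medium also contained 100 ng/mL vinblastine. Cells were seeded at 8 × 10³ per well and left 18 h at 37 °C, 5% CO2. Medium was then replaced with fresh medium holding graded compound concentrations (DMSO stocks), in triplicate, for 72 h. Viability was read by MTT, and GI50 = concentration inhibiting proliferation 50%.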

HeLa [1] = assay: Induction of cell cycle arrest in human HeLa cells assessed as accumulation at M phase by measuring p-histone H3 level at 50 to 100 nM incubated for 24 hrs by PI staining based flow cytometric analysis; type: functional
B16-BL6 [2] = assay: Growth inhibition of mouse B16-BL6 cells incubated for 72 hrs by MTT assay; type: functional; settings: B16-BL6, 72 h
HeLa [3] = assay: Cell cycle arrest in human HeLa cells assessed as proportion of mitotic cells at 100 nM incubated for 24 hrs by PI staining based flow cytometry (reference value: 1.5%); type: functional
B16-BL6 [4] = assay: Antitumour activity against mouse B16-BL6 cells allografted in C57BL/6 mouse assessed as reduction in tumor mass at 3 mg/kg, ip administrated every other day relative to control; type: functional
Summary of the method: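 Male C57BL/6 mice (six weeks old) got 2.5×10^5 BL6-B16 murine melanoma cells s.c. in the dorsolateral flank, in PBS. Once tumors were measurable (about 100 mm³), mice were randomized and given drug i.p. every other day in 50 µL DMSO. Vehicle (DMSO) group served as control. Tumor volume = (D × d²)/2; tumor weight taken at end. 5 animals per group, mean ± SEM.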

HeLa [5] = assay: Cell cycle arrest in human HeLa cells assessed as decrease in phosphorylated form of cdc2 kinase at 50 to 100 nM incubated for 48 hrs by western blot analysis; type: functional, cell-based
Summary of the method: (§2)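 HeLa cells were exposed for set times, including 24 and 48 h, then washed in cold PBS and lysed on ice for 30 min. Lysates were cleared at 15000 × g at 4 °C. 10 µg protein was run by SDS-PAGE and transferred to PVDF. Blots were probed 2 h at room temperature with primary antibodies, then peroxidase secondary antibodies, and detected by ECL. Membranes were reprobed for actin as loading control.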

A-375 [6] = assay: Induction of cell cycle arrest in human A375 cells assessed as reduction in cell population at G1 phase at 50 to 100 nM incubated for 24 hrs by PI staining based flow cytometric analysis; type: functional
Summary of the method: (§3)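 A375 and A2058 melanoma cells were treated 24 h. Cells were fixed in ice-cold 70% ethanol, then given lysis buffer with RNase A and 0.1% Triton X-100 and stained with PI. Phase distribution came from flow cytometric DNA histograms. Mean ± SEM of two independent experiments.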

[7] = Growth inhibition of human DND41 cells incubated for 72 hrs by MTT assay; type: functional; settings: DND41, 72 h; summary of the method: as §1
A2058 = assay: Induction of cell cycle arrest in human A2058 cells assessed as reduction in cell population at G1 phase at 50 to 100 nM incubated for 24 hrs by PI staining based flow cytometric analysis; type: functional; summary of the method: as §3
HeLa [8] = assay: Induction of apoptosis in human HeLa cells assessed as decrease in Bcl2 protein expression at 10 to 100 nM incubated for 24 hrs by western blot analysis; type: functional, cell-based; summary of the method: as §2
HeLa [9] = assay: Induction of mitochondrial membrane depolarization in human HeLa cells at 10 to 100 nM measured at early apoptotic stage of cells by JC1 staining based flow cytometric analysis; type: functional, cell-based; settings: TDE = time-dependent effect
Summary of the method: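 HeLa cells were treated 6, 12, 24 and 48 h with 10–100 nM. Cells were stained with JC-1, and the fraction with low mitochondrial potential was measured by flow cytometry. Mean ± SEM of three independent experiments.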

HeLa [10] = assay: Cell cycle arrest in human HeLa cells assessed as decrease in cdc25c protein expression level at 50 to 100 nM incubated for 24 hrs by western blot analysis; type: functional, cell-based; summary of the method: as §2
HeLa [11] = assay: Cell cycle arrest in human HeLa cells assessed as proportion of mitotic cells at 50 nM incubated for 24 hrs by PI staining based flow cytometric assay (reference value: 1.5%); type: functional
HeLa [12] = assay: Increase in cyclin B1 protein expression level in human HeLa cells incubated for 24 to 48 hrs by western blot analysis; type: functional, cell-based; summary of the method: as §2
[13] = Selectivity ratio of GI50 for PHA-stimulated human PBL cells to GI50 for human CEM cells incubated for 72 hrs by MTT assay
Summary of the method: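 Leukemia cells (CEM, DND-41, Jurkat) were grown in RPMI-1640 at 8×10³ cells/well and left 18 h. Donor PBL were gradient-separated, held overnight, and non-adherent cells set at 5×10^5 cells/mL with 2.5 µg/mL PHA. Both were exposed 72 h at 37 °C to graded compound concentrations, read by MTT. The ratio is PBL GI50 over leukemia GI50.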

A-375 [14] = assay: Induction of cell cycle arrest in human A375 cells assessed as reduction in cell population at S phase at 50 to 100 nM incubated for 24 hrs by PI staining based flow cytometric analysis; type: functional; summary of the method: as §3
A-375 [15] = assay: Growth inhibition of human A375 cells incubated for 72 hrs by MTT assay; type: functional; settings: A-375, 72 h
[16] = Drug metabolism in human liver microsomes at 10 uM incubated for 60 mins in presence of NADPH by HPLC analysis; type: ADME, Microsome; settings: 1 h
Summary of the method: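 Compound (10 µM) was incubated 0 or 60 min at 37 °C with pooled HLMs (1 mg/mL), with or without 1 mM NADPH, or in buffer only (0.1 M KH2PO4 pH 7.4). Reactions were stopped with ice-cold acetonitrile. Remaining parent was measured by HPLC-fluorescence relative to 0 min; mean ± SD, n = 3.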

[17] = Metabolic stability in NADPH-supplemented human liver microsomes assessed as parent compound remaining at 37 degC incubated for 30 mins; type: ADME, Microsome; settings: read-out: Stability
Summary of the method: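 Compound (10 µM) was incubated at 37 °C with 0.5 mg/mL pooled HLMs and 1 mM NADPH in 0.1 M KH2PO4 pH 7.4, sampled at 0, 2, 5, 15 and 30 min. Controls without NADPH, or buffer only, ran 0 and 30 min. Parent was quantified by HPLC-fluorescence as % of the 0 min level, n = 3. t1/2 = 0.693/k, with k from regression of ln % remaining versus time.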

[18] = Metabolic stability in human liver microsomes assessed as 7-phenyl-3H-pyrrolo[3,2-f]quinolin-9(6H)-one metabolite formation at 10 uM incubated for 60 mins in presence of NADPH by ESI-MS analysis; type: ADME, Microsome; settings: 1 h
Summary of the method: (§4)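 Compound (10 µM) was incubated with pooled mixed-gender HLMs (0.5 mg protein/mL), 1 mM NADPH and 0.1 M KH2PO4 pH 7.4 for 60 min at 37 °C, aerobic. The reaction was started with microsomes and stopped with ice-cold acetonitrile; controls lacked NADPH. The supernatant went to C8 HPLC with fluorescence detection (ex 344, em 493 nm). Collected peaks were analyzed by ESI+ mass spectrometry.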

[19] = Metabolic stability in human liver microsomes assessed as retention time of 7-phenyl-3H-pyrrolo[3,2-f]quinolin-9(6H)-one metabolite at 10 uM incubated for 60 mins in presence of NADPH by HPLC analysis; type: ADME, Microsome; settings: 1 h; summary of the method: as §4

CCn1ccc2c3c(=O)cc(-c4ccccc4F)[nH]c3ccc21
GI50 (HL-60): 0.17 nM | Activity (HeLa [1]): Active | GI50 (B16-BL6 [2]): 10 nM | Activity (HeLa [3]): 44% | inhibition in vivo at 3 mg/kg (B16-BL6 [4]): 28.6% | inhibition (HeLa [5]): Active | Activity (A-375 [6]): Active | GI50 [7]: 0.26 nM | Activity (A2058): Active | Activity (HeLa [8]): Active | Activity (HeLa [9]): Tde | inhibition (HeLa [10]): Active | Activity (HeLa [11]): 10% | Activity (HeLa [12]): Dose-dependent effect | RatioGI50 [13]: 10000 - 30000 | Activity (A-375 [14]): Active | GI50 (A-375 [15]): 15.5 nM

CCn1ccc2c3c(=O)cc(-c4ccccc4)[nH]c3ccc21
GI50 (HL-60): 0.5 nM | Drug metabolism [16]: Metabolite_Detected | RatioGI50 [13]: 10000 - 30000 | remaining at 0.5 h [17]: < 70% | Drug metabolism [18]: Metabolite_Detected | Retention_time [19]: 11.2 min
